Test [1] has as its system NCI-H1975. Description: Induction of apoptosis in human NCI-H1975 cells assessed as activation of caspase 3 at 0.1 to 3 uM measured after 48 hrs immunoblot analysis. It counts as functional, cell-based. The method, boiled down:
(§1)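 H1975 cells cultured with compound at the indicated concentrations for 48 h, then immunoblotted with the indicated antibodies. Lysis buffer was ice-cold RIPA-type with phosphatase and protease inhibitors, 30 min on ice. Proteins separated on 8-15% SDS-PAGE, transferred to PVDF, primary antibody overnight at 4°C, HRP secondary 1 h at room temperature, ECL detection.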

The subject of test [2] is NCI-H1975. Description: Induction of apoptosis in human NCI-H1975 cells assessed as activation of gamma H2AX at 0.1 to 3 uM measured after 48 hrs immunoblot analysis. It counts as functional, cell-based. Put shortly: as §1
In test [3] the target is T1, Heat shock protein HSP90 (Homo sapiens) (UniProt P07900+P08238). Nature of the test: Inhibition of HSP90 in human H1975 cells assessed as downregulation of EGFR protein level by Western blot analysis. Type of test: cell-based. The method, boiled down: (§2)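 H1975 cells given DMSO or 0.1-3 μM compound for 24 h, or 1 μM for varying times. HSP70 and HSP90 client proteins detected by Western blot of whole-cell lysates, with GAPDH as internal control. Repeated in at least three independent experiments.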
On the technique in general: A western blot detects proteins with antibodies after separation by electrophoresis.

In test [4] the target is T1, Heat shock protein HSP90 (Homo sapiens). Nature of the test: Inhibition of HSP90 in human H1975 cells assessed as downregulation of FAK protein level by Western blot analysis. Type of test: cell-based. The method, boiled down:
as §2

For test [5], the target named is T2, Histone deacetylase (Homo sapiens) (UniProt Q13547+O15379+Q9UBN7+Q92769+Q9UQL6+Q8WUI4+Q9BY41+Q96DB2+P56524+Q9UKV0+Q969S8). Description: Inhibition of HDAC in human H1975 cells assessed as alpha tubulin acetylation after 24 hrs by Western blot analysis. Type of test: cell-based. Put shortly:
(§3)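 Whole-cell lysates from H1975 cells after 24 h culture with compound at the indicated concentrations. Acetylated α-tubulin and acetylated histone H3 detected by immunoblot: SDS-PAGE, PVDF transfer, primary antibody overnight at 4°C, HRP secondary, ECL. Repeated at least three times.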

In test [6] the target is NAD-dependent protein deacetylase sirtuin-1 (Homo sapiens, UniProt Q96EB6). Nature of the test: Inhibition of human recombinant N-terminal His-tagged SIRT1 (1 to 747 residues) expressed in Escherichia coli using Ac-RHK-K(Ac)-AMC as substrate after 30 mins in presence of NAD+ by fluorimetry analysis. The method, boiled down: (§4)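 Isoform assays run by an outside contractor. […] Trichostatin A tested in parallel the same way as control.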
NAD-dependent protein deacetylase sirtuin-1, sequence (Q96EB6 whole entry, the tested form may be a part, canonical isoform): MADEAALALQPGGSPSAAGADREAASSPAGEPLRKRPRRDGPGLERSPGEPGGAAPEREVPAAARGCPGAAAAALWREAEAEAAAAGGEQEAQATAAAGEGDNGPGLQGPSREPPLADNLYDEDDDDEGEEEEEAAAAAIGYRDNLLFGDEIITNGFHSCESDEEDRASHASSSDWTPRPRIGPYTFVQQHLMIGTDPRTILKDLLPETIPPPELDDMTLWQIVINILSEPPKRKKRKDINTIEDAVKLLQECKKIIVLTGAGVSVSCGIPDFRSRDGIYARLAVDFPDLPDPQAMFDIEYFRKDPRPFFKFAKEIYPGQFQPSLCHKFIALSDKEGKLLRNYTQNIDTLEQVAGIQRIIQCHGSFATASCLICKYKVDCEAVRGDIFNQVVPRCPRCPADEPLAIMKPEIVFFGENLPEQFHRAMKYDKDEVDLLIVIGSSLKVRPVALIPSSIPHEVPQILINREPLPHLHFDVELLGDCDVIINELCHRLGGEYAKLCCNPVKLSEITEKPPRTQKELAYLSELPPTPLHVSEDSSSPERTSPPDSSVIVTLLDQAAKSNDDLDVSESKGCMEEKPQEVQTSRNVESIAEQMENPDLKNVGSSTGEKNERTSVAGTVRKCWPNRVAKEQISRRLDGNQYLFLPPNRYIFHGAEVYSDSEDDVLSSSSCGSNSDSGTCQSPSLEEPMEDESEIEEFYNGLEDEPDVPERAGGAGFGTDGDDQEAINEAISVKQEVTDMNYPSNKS

The target in test [7] is Polyamine deacetylase HDAC10 (Homo sapiens, UniProt Q969S8). Nature of the test: Inhibition of human HDAC10 using fluorescent-labelled p53 residues 379 to 382 (RHKKAc) peptide as substrate by fluorescence assay. Put shortly:
as §4

The target in test [8] is Heat shock protein HSP 90-alpha (Homo sapiens, UniProt P07900). Nature of the test: Inhibition of FITC-geldanamycin binding to recombinant human full-length C-terminal His-tagged HSP90alpha expressed in Escherichia coli after 3 hrs by fluorescence polarization assay. Background: Polarisation of emitted light reports the rotation of a fluorescent probe.
Test [9] concerns NCI-H1975. Nature of the test: Induction of apoptosis in human NCI-H1975 cells assessed as activation of PARP at 0.1 to 3 uM measured after 48 hrs immunoblot analysis. It counts as functional, cell-based. Put shortly:
as §1

For test [10], the target named is T2, Histone deacetylase (Homo sapiens). Nature of the test: Inhibition of HDAC in human H1975 cells assessed as Histone H3 acetylation after 24 hrs by Western blot analysis. Type of test: cell-based. Put shortly:
as §3

The source made the active and inactive calls. No cut-off for these calls is given here. Some results are limits rather than exact numbers.

Here are results for two molecules from ChEMBL document CHEMBL4373735, “N-alkyl-hydroxybenzoyl anilide hydroxamates as dual inhibitors of HDAC and HSP90, downregulating IFN-γ induced PD-L1 expression” (Eur J Med Chem, 2020).

Polyamine deacetylase HDAC10, sequence (Q969S8 whole entry, the tested form may be a part): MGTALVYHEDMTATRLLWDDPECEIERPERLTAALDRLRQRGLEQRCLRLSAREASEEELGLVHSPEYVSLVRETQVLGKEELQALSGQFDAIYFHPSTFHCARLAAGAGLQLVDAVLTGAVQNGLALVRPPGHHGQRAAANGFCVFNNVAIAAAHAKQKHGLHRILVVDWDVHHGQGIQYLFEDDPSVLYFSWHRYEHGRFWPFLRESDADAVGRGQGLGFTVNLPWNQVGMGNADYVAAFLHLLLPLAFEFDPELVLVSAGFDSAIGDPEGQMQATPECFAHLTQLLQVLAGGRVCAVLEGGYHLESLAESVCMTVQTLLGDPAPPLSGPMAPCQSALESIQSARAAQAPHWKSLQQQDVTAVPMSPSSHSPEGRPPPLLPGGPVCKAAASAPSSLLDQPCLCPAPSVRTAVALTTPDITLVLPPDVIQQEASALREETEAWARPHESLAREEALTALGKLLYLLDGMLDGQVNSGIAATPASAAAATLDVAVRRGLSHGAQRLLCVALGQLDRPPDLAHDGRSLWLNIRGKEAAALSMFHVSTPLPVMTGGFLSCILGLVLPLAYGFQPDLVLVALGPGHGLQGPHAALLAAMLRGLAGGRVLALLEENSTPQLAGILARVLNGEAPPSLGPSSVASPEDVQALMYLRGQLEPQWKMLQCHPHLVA

As a reminder, the IC50 is the concentration that gives 50% inhibition. Take `CC(C)c1cc(C(=O)N(C)c2ccc(NC(=O)CCCCCCCC(=O)NO)cc2)c(O)cc1O`: the result in test [1], in test [2] and in test [9] was Active. For the same molecule, the inhibition entry in test [3] and in test [4] was “Active” throughout. The inhibition entry in test [5] and in test [10] was “Dose-dependent effect” in each case. The IC50 was above 10000 nM in test [6], above 10000 nM in [7] and 77.2 nM in test [8].
Turning to `CC(C)c1cc(C(=O)N(C)c2ccc(NC(=O)CCCCCCC(=O)NO)cc2)c(O)cc1O`, the result in test [1], in test [2] and in test [9] was Active. In addition, the inhibition entry in [3] and in [4] was “Active” throughout. The inhibition entry in test [5] and in test [10] was “Dose-dependent effect” in each case. Moreover, the IC50 in test [6] is above 10000 nM; in test [7], 2670 nM; in test [8] it was 153 nM.
